In paper PMC6633905 (Molecular pharmaceutics, 2018):

Legend:
human DP1 receptors = molecular target: T1, human DP1 receptors (Homo sapiens, UniProt Q13258); test: cAMP TR-FRET counter screen in C6-glioma cells, DP1; format: cell-based; settings: read-out: DP1 KB; Schild KB; C6-glioma cells overexpressing DP1; agonist BW245C
T1 sequence (Q13258 1-359): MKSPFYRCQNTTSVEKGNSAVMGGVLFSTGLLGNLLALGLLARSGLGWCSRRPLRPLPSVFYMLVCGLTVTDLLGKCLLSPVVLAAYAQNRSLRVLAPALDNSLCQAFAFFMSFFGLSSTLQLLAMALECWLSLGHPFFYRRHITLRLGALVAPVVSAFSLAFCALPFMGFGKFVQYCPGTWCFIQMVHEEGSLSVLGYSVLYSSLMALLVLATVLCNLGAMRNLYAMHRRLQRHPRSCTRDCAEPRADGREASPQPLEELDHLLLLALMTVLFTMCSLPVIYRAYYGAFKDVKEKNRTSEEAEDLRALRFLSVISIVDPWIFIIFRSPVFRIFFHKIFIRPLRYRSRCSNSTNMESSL
Outline: (§1)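 Rat C6 glioma cells stably expressing the human receptor, seeded 4,000/well overnight; 0.5 h in HBSS with 20 μM rolipram at room temperature; test compound for 10 or 50 min, then rising agonist concentrations for 40 min. Lysis, cAMP-d2/anti-cAMP-Cryptate TR-FRET (F665/F590).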

human IP receptors = human IP receptors (Homo sapiens, UniProt P43119); test: cAMP TR-FRET counter screen in C6-glioma cells, IP; format: cell-based; settings: read-out: IP KB; Schild KB; C6-glioma cells overexpressing IP; agonist iloprost
Chain of human IP receptors (P43119 whole entry): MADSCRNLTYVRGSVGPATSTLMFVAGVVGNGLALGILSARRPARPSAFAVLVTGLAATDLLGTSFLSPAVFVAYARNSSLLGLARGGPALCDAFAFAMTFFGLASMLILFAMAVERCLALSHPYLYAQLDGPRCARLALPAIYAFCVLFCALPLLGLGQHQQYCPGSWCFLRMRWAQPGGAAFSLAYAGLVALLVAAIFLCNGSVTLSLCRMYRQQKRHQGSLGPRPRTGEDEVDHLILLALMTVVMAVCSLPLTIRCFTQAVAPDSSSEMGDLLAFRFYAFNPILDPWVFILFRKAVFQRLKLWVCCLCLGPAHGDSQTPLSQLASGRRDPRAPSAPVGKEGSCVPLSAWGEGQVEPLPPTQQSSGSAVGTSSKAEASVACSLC
Outline: as §1

Kb (human DP1 receptors): 48.3 µM
Kb (human IP receptors): 1.7 µM
Structure (SMILES): COc1ccc2cc(OCC3(C(=O)O)CN(C(=O)c4ccc(F)cc4)C3)ccc2c1 [PF-04418948]
